A selection: hits, their analogues and other compounds. The true share with any hit is near 2.9%.
TRPC4 block: blocks the mouse TRPC4 cation channel. Q9QUQ5. HEK293 TRPC4beta/mu-opioid, DAMGO-evoked Fluo4 calcium flux; active compounds read low. B-score at 10 µM. AID 2247. 0.39% of 300,000 active;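 active = B-score over 3 SD under the library average, no early fluorescence shift, positive overall ratio signal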
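Assay system: HEK293 cells with stable TRPC4beta plus mu-opioid receptor expression. Dosing: single dose. Measured by: Fluo4 Ca2+ flux fluorescence. Also added: DAMGO in two steps, submaximal then maximal. Read-out: B score from integrated Fluo4 fluorescence ratio.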
TRPC6 inhibitor: inhibitors of mouse TRPC6 channel; Q61143; HEK293-TRPC6, membrane potential dye, ACh-evoked depolarization; active compounds read low; B-score at 10 µM; 1.1% of 310,000 active; AID 2553;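 active = B-score under library mean minus 3 SD, initial fluorescence not abnormally high, positive integrated signal ratio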;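 also: B-score derived from integrated fluorescence ratio over the kinetic read; more negative B-score means stronger inhibition of depolarization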
Target sequence (Q61143 whole entry, looked up): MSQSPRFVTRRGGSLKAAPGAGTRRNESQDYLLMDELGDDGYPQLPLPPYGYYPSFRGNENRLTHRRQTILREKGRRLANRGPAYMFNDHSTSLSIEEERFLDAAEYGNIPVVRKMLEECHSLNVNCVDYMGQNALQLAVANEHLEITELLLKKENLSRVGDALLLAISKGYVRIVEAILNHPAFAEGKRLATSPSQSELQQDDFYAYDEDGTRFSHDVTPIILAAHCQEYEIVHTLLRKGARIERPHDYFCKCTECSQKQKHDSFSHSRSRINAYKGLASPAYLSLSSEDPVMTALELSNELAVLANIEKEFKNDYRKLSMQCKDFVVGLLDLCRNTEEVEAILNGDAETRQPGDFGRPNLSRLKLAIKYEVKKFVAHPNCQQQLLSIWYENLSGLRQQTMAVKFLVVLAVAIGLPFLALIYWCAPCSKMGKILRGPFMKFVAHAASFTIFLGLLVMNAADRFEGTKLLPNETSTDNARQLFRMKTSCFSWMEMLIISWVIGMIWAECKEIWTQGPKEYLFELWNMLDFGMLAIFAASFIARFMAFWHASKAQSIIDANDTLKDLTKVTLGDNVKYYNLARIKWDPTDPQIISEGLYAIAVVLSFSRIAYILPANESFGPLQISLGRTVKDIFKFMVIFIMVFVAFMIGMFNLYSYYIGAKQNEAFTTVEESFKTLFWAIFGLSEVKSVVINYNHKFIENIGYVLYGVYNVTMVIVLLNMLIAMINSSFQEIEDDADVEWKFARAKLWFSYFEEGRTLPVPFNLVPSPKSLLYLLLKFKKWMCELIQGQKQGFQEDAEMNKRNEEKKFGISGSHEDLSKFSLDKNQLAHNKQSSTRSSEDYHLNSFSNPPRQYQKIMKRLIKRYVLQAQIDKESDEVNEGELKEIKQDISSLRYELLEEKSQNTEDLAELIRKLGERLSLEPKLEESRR
Kir21 block: inhibitors of mouse Kir2.1 inward-rectifier potassium channel; P35561; HEK293-Kir2.1, FluxOR thallium flux fluorescence; active compounds read low; B-score at 10 µM; 0.85% of 310,000 active; AID 1672;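 active = fluorescence ratio B-score at or below minus 3 SD of library scores, with starting-brightness B-score within 2 SD, cut at about -4.2 in these data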;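 also: channel flux triggered by added potassium and thallium sulfate stimulus; B-score of peak minus minimum fluorescence over baseline after thallium stimulus; more negative B-score means stronger Kir2.1 block with less thallium influx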
TRPC4 potent: allosteric potentiators of mouse TRPC4 channel; AID 2227; Q9QUQ5; HEK293 TRPC4beta/mu-opioid, DAMGO EC20, Fluo-4 Ca2+ flux; active compounds read high; 0.42% of 310,000 active; B-score at 10 µM;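 active = B-score of calcium response area above 5 SD of library B-scores, with initial fluorescence ratio within 5 SD of library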
TRPC4 agonist: TRPC4 (mouse) channel activation. 0.49% of 310,000 active. Q9QUQ5. B-score at 10 µM. HEK293 TRPC4beta/mu-opioid, Fluo4 calcium fluorescence; active compounds read high;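 active = B-score above 5 SD of library B-scores, and initial fluorescence ratio not above library mean plus 5 SD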;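 also: positive B-score marks a calcium rise read as TRPC4 activation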
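Technique: kinetic Fluo4 calcium fluorescence; Test system: TRPC4beta and mu-opioid receptor HEK293 stable cells; Measure: B-scored integrated calcium fluorescence ratio; Benchmarks: low control buffer alone, high control maximal DAMGO; Schedule: 45 min room-temperature Fluo4 loading, 110 s read.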
TRPC6 act: mouse TRPC6 channel activation; HEK293-TRPC6 membrane potential dye fluorescence; active compounds read high; B-score at 10 µM; 0.13% of 310,000 active; AID 2550;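 active = B-score of the integrated fluorescence ratio above library mean plus 3 SD, and starting fluorescence ratio within library mean plus 5 SD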;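 also: higher score means more depolarization so channel activation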
TRPC4 spec 2: second check of whether TRPC6 inhibitors also affect mouse TRPC4. shares compounds with TRPC6 inhibitor. HEK293 TRPC4/MOR, membrane potential dye fluorescence; channel activated by saturating DAMGO dose. inhibition, % at 10 µM. 42% of 920 active. AID 2776;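 active = compounds whose fluorescence signal differed from control wells by over 3 SD, either direction, in both duplicate plates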
TRPC4 spec: tests whether TRPC6 inhibitors also affect mouse TRPC4 | shares compounds with TRPC6 inhibitor | HEK293 TRPC4/mu-opioid, membrane potential fluorescence | activity change, negative = inhibition, % at 10 µM | 61% of 920 active | AID 2777;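 active = rise or fall in signal beyond 3 SD of buffer-only wells in both replicate plates, either sign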;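 also: integrated kinetic ratio of fluorescence range over baseline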
HEK293 MPD ctr 2-1: second counter-screen for TRPC6 inhibitors: parental HEK293 cells. parental HEK293 membrane potential dye fluorescence; maximal acetylcholine challenge after compound addition. 31% of 920 active. shares compounds with TRPC6 inhibitor. signal change vs control, % at 10 µM;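 active = membrane potential signal moving either way by over 3 SD of the maximum-effect control, in both duplicate plates, meaning non-specific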
HEK293 MPD ctr-1: parental HEK293 nonspecific activity of TRPC6 inhibitors; parental HEK293 membrane potential dye fluorescence; shares compounds with TRPC6 inhibitor; 60% of 920 active; membrane potential signal change, % at 10 µM;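 active = membrane potential signal shifting up or down by more than 3 SD of buffer-only wells, on both duplicate plates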
HEK293 MPD ctr-2: parental HEK293 nonspecific activity of TRPC6 modulators; shares compounds with TRPC6 inhibitor; membrane potential dye fluorescence; membrane potential signal change, % at 10 µM; 51% of 2,400 active;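 active = membrane potential signal moves up or down beyond 5 SD from buffer-only wells, on both duplicate plates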
HEK293 MPD ctr 2-2: parental HEK293 nonspecific activity of TRPC6 modulators, second screen. 14% of 2,400 active. AID 488926. shares compounds with TRPC6 inhibitor. inhibition, % at 10 µM. membrane potential dye fluorescence; after compound, maximal acetylcholine stimulation;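 active = membrane potential signal drops by more than 5 SD from the mean control signal, in both duplicate plates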
TRPC4/MOR mod: selectivity of TRPC6 modulators against mouse TRPC4; percent change from control (negative = decrease, positive = increase), % at 10 µM; shares compounds with TRPC6 inhibitor; AID 488927; 69% of 2,400 active; HEK293 TRPC4/mu-opioid, membrane potential fluorescence;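 active = membrane potential signal moved up or down beyond 5 SD of buffer control wells, in both duplicate plates, actives on both sides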
TRPC4/MOR inh 2: mouse TRPC4 off-target activity of TRPC6 modulators, second screen; shares compounds with TRPC6 inhibitor; HEK293 TRPC4/mu-opioid, membrane potential dye fluorescence; stimulated with maximal-effect DAMGO; inhibition, % at 10 µM; 55% of 2,400 active; AID 488928;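 active = drop in membrane potential signal beyond 5 SD of the control wells in both duplicate plates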;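 also: TRPC4 counter screen for TRPC6 hits run under conditions tuned for TRPC6 not TRPC4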
TRPC6 block conf: confirmation of mouse TRPC6 inhibitors; shares compounds with TRPC6 inhibitor; HEK293-TRPC6, membrane potential dye, ACh-evoked depolarization; inhibition, % at 10 µM; 43% of 3,300 active; AID 488960;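 active = fluorescence ratio falls more than 5 SD below the full-stimulation control mean, in both duplicate runs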;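 also: integrated fluorescence ratio of peak minus minimum over baseline after agonist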
TRPC6 act confirm: mouse TRPC6 activator confirmation; shares compounds with TRPC6 inhibitor; activation, % at 10 µM; HEK293-TRPC6 membrane potential dye fluorescence, FDSS; 11% of 2,800 active;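 active = ratio signal rise beyond 5 SD above unstimulated control wells' mean, seen in both duplicate runs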
Of the large screens only hits and unclear results are named; the others gave an inactive call (follow-up assays come after a bar, where shown); ! = repeats disagree.

CN1CCC(OC(=O)Cc2ccccc2)CC1	none
CC(=O)OCC[N+](C)(C)C	TRPC6 inhibitor -7.9, TRPC4 agonist 125, TRPC6 act 15! | TRPC4 spec 2 inactive | TRPC4 spec 37% | HEK293 MPD ctr 2-1 inactive | HEK293 MPD ctr-1 4.2% | HEK293 MPD ctr-2 133%! | HEK293 MPD ctr 2-2 66%! | TRPC4/MOR mod 44% | TRPC4/MOR inh 2 inactive | TRPC6 block conf 70% | TRPC6 act confirm 124%
CCCC[N+]12CCC(CC1)C(=C(c1ccccc1)c1ccccc1)C2	none
Cc1ccc(CNC2=NCCS2)cc1	none
CC(C)(C)c1ccc(O)c(CN2CCN(c3ccccc3)CC2)c1	none
O=c1[nH]c(=O)n(-c2ccccc2)c(O)c1N=Nc1ccc(Br)cc1	none
N#CC(C#N)=Cc1cccnc1	none
Cc1ccc(-c2nc3ccccc3c(=O)n2-c2cccc(C)n2)cc1	TRPC6 inhibitor -6 | HEK293 MPD ctr-2 inactive | HEK293 MPD ctr 2-2 inactive | TRPC4/MOR mod inactive | TRPC4/MOR inh 2 inactive | TRPC6 block conf inactive | TRPC6 act confirm inactive
O[C@H]1[C@H](O)[C@@H](O)CN2CC[C@H](O)[C@H]12	none
Cc1ccc(-n2c(C)nc3ccccc3c2=O)c(C)c1	none
CCCC/C(=N/O)c1c(C)[nH]c2ccccc12	TRPC6 inhibitor -9.5 | TRPC4 spec 2 inactive | TRPC4 spec -13% | HEK293 MPD ctr 2-1 inactive | HEK293 MPD ctr-1 -142% | TRPC6 block conf inactive | TRPC6 act confirm inactive
COc1ccc(Cc2c(O)[nH]c(=O)[nH]c2=O)c(OC)c1	TRPC6 act 16 | HEK293 MPD ctr-2 inactive | HEK293 MPD ctr 2-2 inactive | TRPC4/MOR mod inactive | TRPC4/MOR inh 2 inactive | TRPC6 block conf inactive | TRPC6 act confirm inactive
CCC[N+]12CCC(CC1)C(=C(c1ccccc1)c1ccccc1)C2	TRPC6 inhibitor -5.8 | HEK293 MPD ctr-2 inactive | HEK293 MPD ctr 2-2 inactive | TRPC4/MOR mod 14% | TRPC4/MOR inh 2 inactive | TRPC6 block conf 64%
COc1ccc(CN2CCN(Cc3ccccc3)CC2)c(OC)c1	none
Clc1cccc(N2CCNCC2)c1	none
CCCCOc1ccc(CCN)cc1Cl	TRPC6 inhibitor -6.4, TRPC4 potent 14 | HEK293 MPD ctr-2 82% | HEK293 MPD ctr 2-2 inactive | TRPC4/MOR mod inactive | TRPC4/MOR inh 2 52% | TRPC6 block conf 60%
CCCCn1c(O)c(C(C)=NCc2ccco2)c(=O)[nH]c1=O	none
COc1ccc(-c2cc(=Nc3ccccc3)c3cc(C)ccc3o2)cc1	TRPC6 inhibitor -7.7 | TRPC4 spec 2 inactive | TRPC4 spec -18% | HEK293 MPD ctr 2-1 inactive | HEK293 MPD ctr-1 -198% | TRPC6 block conf inactive | TRPC6 act confirm inactive
CC(C)[N+](C)(CCC(C(N)=O)(c1ccccc1)c1ccccc1)C(C)C	TRPC6 inhibitor -6.6 | HEK293 MPD ctr-2 inactive | HEK293 MPD ctr 2-2 101% | TRPC4/MOR mod inactive | TRPC4/MOR inh 2 inactive | TRPC6 block conf 88% | TRPC6 act confirm inactive
O=C1OC(c2ccc([N+](=O)[O-])cc2)=N/C1=C/N1CC2CC(C1)c1cccc(=O)n1C2 (centres undefined)	TRPC4 agonist 96, TRPC6 act 37 | HEK293 MPD ctr-2 272% | HEK293 MPD ctr 2-2 102% | TRPC4/MOR mod 57% | TRPC4/MOR inh 2 31% | TRPC6 act confirm 124%
CN1CCC(OC(=O)C2c3ccccc3Oc3ccccc32)CC1	TRPC6 inhibitor -6.8 | TRPC4 spec 2 inactive | TRPC4 spec 4.7% | HEK293 MPD ctr 2-1 inactive | HEK293 MPD ctr-1 8.4% | TRPC6 block conf 67%
CC[N+](CC)(CC)CCCOC(=O)C(O)(c1ccccc1)C1CCCCC1 (centres undefined)	TRPC6 inhibitor -12 | TRPC4 spec 2 inactive | TRPC4 spec inactive | HEK293 MPD ctr 2-1 -40% | HEK293 MPD ctr-1 inactive | TRPC6 block conf 97% | TRPC6 act confirm inactive
O=C(CN1CCN(Cc2cccc(Cl)c2)C1=O)N1CCC2(CC1)OCCO2	none
Cc1ccc(CN2CCCC(C(=O)c3cccc(C(F)(F)F)c3)C2)o1 (centres undefined)	none
COc1ccc(CCn2c(O)c(C=Nc3ccccc3F)c(=O)[nH]c2=O)cc1OC	none
Cc1cc(O)c2c(C)c(CC(=O)N3C[C@H]4C[C@@H](C3)c3cccc(=O)n3C4)c(=O)oc2c1	none
O=c1c2ccccc2nc(-c2cccs2)n1-c1ccccc1	none
Cc1ccc(C2CC3CCC(C2)N3Cc2ccccc2F)cc1 (centres undefined)	TRPC6 act 13 | HEK293 MPD ctr-2 127% | HEK293 MPD ctr 2-2 inactive | TRPC4/MOR mod 49% | TRPC4/MOR inh 2 42% | TRPC6 block conf inactive | TRPC6 act confirm 58%
COc1cc(OC)c(OC)cc1CN1CCN(C(=O)COc2ccc3ccccc3c2)CC1	none
C[N+](C)(N)CCOC(=O)C(O)(c1ccccc1)C1CCCCC1 (centres undefined)	TRPC6 inhibitor -9.6 | TRPC4 spec 2 inactive | TRPC4 spec inactive | HEK293 MPD ctr 2-1 -39% | HEK293 MPD ctr-1 inactive | TRPC6 block conf 89% | TRPC6 act confirm inactive

Assay outcomes: PubChem, Johns Hopkins Ion Channel Center
